# Reference: ChEMBL document CHEMBL4699539, “Dual antagonists of α5β1/αvβ1 integrin for airway hyperresponsiveness” (Bioorg Med Chem Lett, 2020)
# Calls of active or inactive are those of the source. The calls are words filed in the database; no cut-off is given here.
# What was measured:
# Integrin alpha-4/beta-1 = Integrin alpha-4/beta-1 (Homo sapiens, UniProt P05556+P13612); experiment: Inhibition of alpha4beta1 integrin (unknown origin) by solid phase binding assay; type: protein-complex assay
# Integrin alpha-V/beta-6 = Integrin alpha-V/beta-6 (Homo sapiens, UniProt P06756+P18564); experiment: Inhibition of alphavbeta6 integrin (unknown origin) by solid phase binding assay; type: protein-complex assay
# Integrin alpha-V/beta-6, sequence (P06756 31-889 limits assumed): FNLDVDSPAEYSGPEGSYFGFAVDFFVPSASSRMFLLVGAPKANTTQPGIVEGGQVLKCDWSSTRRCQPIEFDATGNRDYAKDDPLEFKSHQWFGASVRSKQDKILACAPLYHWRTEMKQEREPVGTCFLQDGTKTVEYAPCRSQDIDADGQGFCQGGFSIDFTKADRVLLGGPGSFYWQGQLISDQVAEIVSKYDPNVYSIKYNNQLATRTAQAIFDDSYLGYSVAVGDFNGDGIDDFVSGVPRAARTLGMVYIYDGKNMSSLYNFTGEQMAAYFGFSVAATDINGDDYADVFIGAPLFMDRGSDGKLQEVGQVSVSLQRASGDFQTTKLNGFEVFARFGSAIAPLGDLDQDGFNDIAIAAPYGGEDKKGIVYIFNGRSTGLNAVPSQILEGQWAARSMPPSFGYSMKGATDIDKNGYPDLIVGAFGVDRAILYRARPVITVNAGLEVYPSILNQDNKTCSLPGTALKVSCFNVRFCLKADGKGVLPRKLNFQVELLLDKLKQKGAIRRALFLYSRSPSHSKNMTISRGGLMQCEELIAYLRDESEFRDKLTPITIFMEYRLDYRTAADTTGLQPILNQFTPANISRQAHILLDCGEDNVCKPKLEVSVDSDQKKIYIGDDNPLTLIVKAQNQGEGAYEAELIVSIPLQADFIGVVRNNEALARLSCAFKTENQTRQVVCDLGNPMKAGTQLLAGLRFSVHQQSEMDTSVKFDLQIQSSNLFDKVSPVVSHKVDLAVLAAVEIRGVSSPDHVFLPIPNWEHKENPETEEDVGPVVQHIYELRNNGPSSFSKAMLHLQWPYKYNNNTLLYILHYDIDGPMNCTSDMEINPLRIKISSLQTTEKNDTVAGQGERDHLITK
# Integrin alpha-V/beta-6, sequence (P06756 891-1048 limits assumed): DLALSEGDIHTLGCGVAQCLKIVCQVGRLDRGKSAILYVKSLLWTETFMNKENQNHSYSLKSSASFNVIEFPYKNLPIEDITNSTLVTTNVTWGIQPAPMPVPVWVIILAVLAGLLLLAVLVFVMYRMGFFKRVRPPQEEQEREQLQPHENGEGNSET
# Integrin alpha-V/beta-6, sequence (P18564 22-788 limits assumed): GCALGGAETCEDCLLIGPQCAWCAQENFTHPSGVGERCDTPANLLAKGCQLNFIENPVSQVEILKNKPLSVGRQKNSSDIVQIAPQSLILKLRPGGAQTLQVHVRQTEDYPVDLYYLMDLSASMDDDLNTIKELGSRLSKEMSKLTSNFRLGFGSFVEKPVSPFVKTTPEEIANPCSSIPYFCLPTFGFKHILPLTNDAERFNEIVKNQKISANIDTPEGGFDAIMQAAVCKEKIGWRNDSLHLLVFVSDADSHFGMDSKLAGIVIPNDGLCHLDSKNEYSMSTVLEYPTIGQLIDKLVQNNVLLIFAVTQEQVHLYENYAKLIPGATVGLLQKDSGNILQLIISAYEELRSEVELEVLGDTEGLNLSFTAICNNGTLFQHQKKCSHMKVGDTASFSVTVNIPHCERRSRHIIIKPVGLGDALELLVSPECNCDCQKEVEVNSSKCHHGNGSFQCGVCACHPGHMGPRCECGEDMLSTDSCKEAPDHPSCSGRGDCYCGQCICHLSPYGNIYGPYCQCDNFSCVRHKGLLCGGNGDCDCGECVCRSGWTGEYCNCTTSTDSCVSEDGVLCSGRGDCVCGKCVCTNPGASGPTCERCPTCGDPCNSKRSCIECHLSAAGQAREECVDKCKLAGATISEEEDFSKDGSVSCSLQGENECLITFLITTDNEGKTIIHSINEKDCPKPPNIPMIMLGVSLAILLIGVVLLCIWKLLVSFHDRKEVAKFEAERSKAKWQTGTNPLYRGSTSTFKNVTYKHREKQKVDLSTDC
# Integrin alpha-V/beta-3 [1] = target: T1, Integrin alpha-V/beta-3 (Homo sapiens, UniProt P05106+P06756); experiment: Inhibition of alphavbeta3 integrin (unknown origin) by solid phase binding assay; type: protein-complex assay
# Integrin alpha-V/beta-8 = Integrin alpha-V/beta-8 (Homo sapiens, UniProt P06756+P26012); experiment: Inhibition of alphavbeta8 integrin (unknown origin) by solid phase binding assay; type: protein-complex assay
# Integrin alpha-V/beta-8, sequence (P06756 31-889 limits assumed): as the sequence (P06756 31-889 limits assumed) above
# Integrin alpha-V/beta-8, sequence (P06756 891-1048 limits assumed): as the sequence (P06756 891-1048 limits assumed) above
# Integrin alpha-V/beta-8, sequence (P26012 43-769 limits assumed): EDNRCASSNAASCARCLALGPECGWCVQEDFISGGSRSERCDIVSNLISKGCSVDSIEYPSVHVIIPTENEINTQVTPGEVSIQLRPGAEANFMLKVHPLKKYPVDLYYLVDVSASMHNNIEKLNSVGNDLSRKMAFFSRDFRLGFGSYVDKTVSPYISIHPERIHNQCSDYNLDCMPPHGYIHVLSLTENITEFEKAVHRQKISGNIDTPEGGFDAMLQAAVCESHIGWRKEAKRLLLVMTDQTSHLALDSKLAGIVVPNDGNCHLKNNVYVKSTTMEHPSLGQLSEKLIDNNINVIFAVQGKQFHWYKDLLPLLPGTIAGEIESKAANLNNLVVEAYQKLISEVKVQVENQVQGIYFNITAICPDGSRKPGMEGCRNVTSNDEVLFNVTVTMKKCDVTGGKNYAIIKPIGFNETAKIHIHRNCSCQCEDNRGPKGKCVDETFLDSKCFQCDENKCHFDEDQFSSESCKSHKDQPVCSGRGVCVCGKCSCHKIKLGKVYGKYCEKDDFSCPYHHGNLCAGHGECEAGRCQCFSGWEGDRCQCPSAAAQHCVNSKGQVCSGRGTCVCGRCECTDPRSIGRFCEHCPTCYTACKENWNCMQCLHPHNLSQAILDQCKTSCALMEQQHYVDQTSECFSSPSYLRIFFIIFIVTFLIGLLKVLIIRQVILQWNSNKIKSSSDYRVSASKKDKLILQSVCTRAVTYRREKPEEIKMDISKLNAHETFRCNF
# Integrin alpha-V/beta-1 [2] = target: T2, Integrin alpha-V/beta-1 (Homo sapiens, UniProt P05556+P06756); experiment: Inhibition of alphavbeta1 integrin (unknown origin) by solid phase binding assay; type: protein-complex assay
# T2 sequence (P05556 21-798 limits assumed): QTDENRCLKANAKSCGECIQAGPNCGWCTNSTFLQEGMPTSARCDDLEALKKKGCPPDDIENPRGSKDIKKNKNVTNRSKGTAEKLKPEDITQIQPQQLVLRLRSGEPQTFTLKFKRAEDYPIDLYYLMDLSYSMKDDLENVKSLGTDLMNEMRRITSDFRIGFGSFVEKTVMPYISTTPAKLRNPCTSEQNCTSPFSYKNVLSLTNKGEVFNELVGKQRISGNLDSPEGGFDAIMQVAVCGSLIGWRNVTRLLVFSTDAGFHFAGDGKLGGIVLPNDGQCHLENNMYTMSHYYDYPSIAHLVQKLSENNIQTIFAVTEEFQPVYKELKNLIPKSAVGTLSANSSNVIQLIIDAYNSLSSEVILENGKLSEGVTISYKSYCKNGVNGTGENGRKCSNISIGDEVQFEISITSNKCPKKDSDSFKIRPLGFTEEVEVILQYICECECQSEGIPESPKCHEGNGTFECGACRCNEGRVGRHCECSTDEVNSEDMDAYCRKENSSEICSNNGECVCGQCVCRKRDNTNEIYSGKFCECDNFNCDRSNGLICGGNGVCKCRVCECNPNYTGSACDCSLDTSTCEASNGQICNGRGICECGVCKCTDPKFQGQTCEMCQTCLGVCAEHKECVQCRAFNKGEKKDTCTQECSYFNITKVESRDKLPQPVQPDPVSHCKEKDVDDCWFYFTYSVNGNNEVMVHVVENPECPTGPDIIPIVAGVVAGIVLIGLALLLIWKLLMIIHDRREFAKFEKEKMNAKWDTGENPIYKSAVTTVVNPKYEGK
# T2 sequence (P06756 31-889 limits assumed): as the sequence (P06756 31-889 limits assumed) above
# T2 sequence (P06756 891-1048 limits assumed): as the sequence (P06756 891-1048 limits assumed) above
# Integrin alpha-5/beta-1 [3] = target: T3, Integrin alpha-5/beta-1 (Homo sapiens, UniProt P05556+P08648); experiment: Inhibition of alpha5beta1 integrin (unknown origin) by solid phase binding assay; type: protein-complex assay
# Homo sapiens = organism: Homo sapiens; experiment: Selectivity index, ratio of IC50 for alphavbeta3 integrin (unknown origin) to IC50 for alpha4beta1 integrin (unknown origin) by solid phase binding assay
# Integrin alpha-V/beta-5 = Integrin alpha-V/beta-5 (Homo sapiens, UniProt P06756+P18084); experiment: Inhibition of alphavbeta5 integrin (unknown origin) by solid phase binding assay; type: protein-complex assay
# Integrin alpha-V/beta-5, sequence (P06756 31-889 limits assumed): as the sequence (P06756 31-889 limits assumed) above
# Integrin alpha-V/beta-5, sequence (P06756 891-1048 limits assumed): as the sequence (P06756 891-1048 limits assumed) above
# Integrin alpha-V/beta-5, sequence (P18084 24-799 limits assumed): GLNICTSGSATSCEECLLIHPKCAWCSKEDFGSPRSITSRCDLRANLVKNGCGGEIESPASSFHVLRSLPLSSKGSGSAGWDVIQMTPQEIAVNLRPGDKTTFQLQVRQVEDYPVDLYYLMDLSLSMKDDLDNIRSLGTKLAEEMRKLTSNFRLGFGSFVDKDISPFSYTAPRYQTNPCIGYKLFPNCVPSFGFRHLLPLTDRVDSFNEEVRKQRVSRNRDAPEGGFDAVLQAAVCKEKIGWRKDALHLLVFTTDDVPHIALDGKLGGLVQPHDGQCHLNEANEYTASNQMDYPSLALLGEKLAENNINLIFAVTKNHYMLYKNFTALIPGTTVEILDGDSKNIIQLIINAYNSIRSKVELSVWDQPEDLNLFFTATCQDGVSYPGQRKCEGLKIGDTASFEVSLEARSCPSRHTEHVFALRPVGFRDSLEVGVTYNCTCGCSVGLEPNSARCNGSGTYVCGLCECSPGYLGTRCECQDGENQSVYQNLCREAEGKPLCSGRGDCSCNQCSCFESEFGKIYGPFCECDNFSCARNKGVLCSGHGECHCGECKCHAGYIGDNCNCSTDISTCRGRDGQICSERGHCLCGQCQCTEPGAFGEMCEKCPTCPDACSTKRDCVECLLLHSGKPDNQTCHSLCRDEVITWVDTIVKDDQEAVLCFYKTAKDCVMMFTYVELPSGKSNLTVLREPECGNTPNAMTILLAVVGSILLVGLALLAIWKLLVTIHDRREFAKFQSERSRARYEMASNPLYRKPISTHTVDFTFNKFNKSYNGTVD
# Integrin alpha-5/beta-1 [4] = target: T3, Integrin alpha-5/beta-1; experiment: Inhibition of alpha5beta1 integrin in human SW480 cells assessed as inhibition of cell adhesion to fibronectin incubated for 60 mins by crystal violet staining based analysis
# Outline: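 Adhesion of SW480 cells plated on fibronectin coated at 0.3 µg/ml, used to measure α5β1-mediated attachment. IC50 values are means ± S.D., n = 3 or higher.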
# Integrin alpha-V/beta-3 [5] = target: T1, Integrin alpha-V/beta-3; experiment: Inhibition of alphavbeta3 integrin (unknown origin) expressed in human SW480 cells transfected with human beta3 assessed as inhibition of cell adhesion to fibrinogen incubated for 60 mins by crystal violet staining based analysis
# Outline: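 SW480 cells transfected with human β3, allowed to adhere to fibrinogen coated at 1 µg/ml, used to measure αvβ3-mediated attachment. IC50 values are means ± S.D., n = 3 or higher.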
# Integrin alpha-V/beta-1 [6] = target: T2, Integrin alpha-V/beta-1; experiment: Inhibition of alphavbeta1 integrin (unknown origin) expressed in CHO cells assessed as inhibition of cell adhesion to fibronectin incubated for 60 mins by crystal violet staining based analysis
# Outline: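 Adhesion of CHOαv cells to fibronectin coated at 0.3 µg/ml, used to measure αvβ1-mediated attachment. IC50 values are means ± S.D., n = 3 or higher.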
# [7] = Apparent permeability of the compound across apical to basolateral side in human Caco-2 cells; type: ADME, cell-based
# [8] = Apparent permeability of the compound across basolateral to apical side in human Caco-2 cells; type: ADME, cell-based
# Mus musculus [9] = organism: Mus musculus; experiment: Antagonist activity at alpha5beta1 integrin/alphavbeta1 integrin in mouse tracheal rings assessed as inhibition of methacholine-induced airway hyperresponsiveness at 100 nM incubated with compound for 1 hr in presence of methacholine; type: tissue-based; settings: Trachea, filed as antagonist
# Outline: (§1)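 Wild-type mouse tracheal rings incubated 12 h with IL-13 (100 ng/mL), then 1 h with compound or vehicle. Force generated was measured in response to a range of methacholine concentrations. Negative-control rings received no IL-13. n=3 rings per group; statistics by repeated measures of variance.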
# Mus musculus [10] = organism: Mus musculus; experiment: Antagonist activity at alpha5beta1 integrin/alphavbeta1 integrin in mouse tracheal rings assessed as inhibition of methacholine-induced airway hyperresponsiveness at 100 nM pretreated with IL-13 for 12 hrs followed by incubation with compound for 1 hr in presence of methacholine; type: tissue-based; settings: Trachea, filed as antagonist; outline: as §1
Compound,IC50 (Integrin alpha-5/beta-1 [4]) [nM],IC50 (Integrin alpha-V/beta-3 [5]) [nM],IC50 (Integrin alpha-V/beta-1 [6]) [nM],IC50 (Integrin alpha-4/beta-1) [nM],IC50 (Integrin alpha-V/beta-6) [nM],IC50 (Integrin alpha-V/beta-3 [1]) [nM],IC50 (Integrin alpha-V/beta-8) [nM],IC50 (Integrin alpha-V/beta-1 [2]) [nM],IC50 (Integrin alpha-5/beta-1 [3]) [nM],IC50 (Integrin alpha-V/beta-5) [nM],further results
N=C(N)Nc1cc(NC(=O)CCCCNC(=O)C23CC4CC(CC(C4)C2)C3)cc(C(=O)NCC(=O)NC[C@H](NC(=O)[C@@H]2CCCN2S(=O)(=O)c2ccccc2)C(=O)O)c1,–,–,–,182,1870,> 10000,6830,< 0.1,0.7,320,Ratio IC50 (Homo sapiens): > 100
N=C(N)Nc1cc(NC(=O)CCNC(=O)C23CC4CC(CC(C4)C2)C3)cc(C(=O)NCC(=O)NC[C@H](NC(=O)[C@@H]2CCCN2S(=O)(=O)c2ccccc2)C(=O)O)c1,–,–,–,100,> 10000,> 10000,> 10000,< 0.1,1.4,> 10000,Ratio IC50 (Homo sapiens): > 100
N=C(N)NCCCCCCNC(=O)NC[C@H](NC(=O)[C@@H]1CCCN1S(=O)(=O)c1ccccc1)C(=O)O,900,15000,0.9,–,–,–,–,–,–,–,–
N=C(N)Nc1cc(NC(=O)CNC(=O)C23CC4CC(CC(C4)C2)C3)cc(C(=O)NCC(=O)NC[C@H](NC(=O)[C@@H]2CCCN2S(=O)(=O)c2ccccc2)C(=O)O)c1,–,–,–,136,> 10000,> 10000,> 10000,< 0.1,1.6,> 10000,–
N=C(N)NCCCCCC(=O)NC[C@H](NC(=O)[C@@H]1CCCN1S(=O)(=O)c1ccccc1)C(=O)O,830,10000,316,–,–,–,–,–,–,–,–
N=C(N)Nc1cc(NC(=O)CCCNC(=O)C23CC4CC(CC(C4)C2)C3)cc(C(=O)NCC(=O)NC[C@H](NC(=O)[C@@H]2CCCN2S(=O)(=O)c2ccccc2)C(=O)O)c1,2.6,8800,0.8,105,2760,> 10000,> 10000,0.14,0.8,3000,Papp [7]: 0.37 10^-6 cm/s; Papp [8]: 0.27 10^-6 cm/s; Ratio IC50 (Homo sapiens): > 100
N=C(N)Nc1cc(NC(=O)CCCC(=O)NC23CC4CC(CC(C4)C2)C3)cc(C(=O)NCC(=O)NC[C@H](NC(=O)[C@@H]2CCCN2S(=O)(=O)c2ccccc2)C(=O)O)c1,–,–,–,161,> 10000,> 10000,> 10000,0.3,1,980,Ratio IC50 (Homo sapiens): > 100

# The next lines start with results.
IC50 (Integrin alpha-5/beta-1 [4]) [nM],IC50 (Integrin alpha-V/beta-3 [5]) [nM],IC50 (Integrin alpha-V/beta-1 [6]) [nM],Compound,IC50 (Integrin alpha-4/beta-1) [nM],IC50 (Integrin alpha-V/beta-6) [nM],IC50 (Integrin alpha-V/beta-3 [1]) [nM],IC50 (Integrin alpha-V/beta-8) [nM],IC50 (Integrin alpha-V/beta-1 [2]) [nM],IC50 (Integrin alpha-5/beta-1 [3]) [nM],IC50 (Integrin alpha-V/beta-5) [nM],further results
> 10000,> 10000,0.5,N=C(N)NCCCCC(=O)Nc1ccc(C[C@H](NC(=O)[C@@H]2CCCN2S(=O)(=O)c2ccccc2)C(=O)O)cc1,–,–,–,–,–,–,–,–
32,56000,–,N=C(N)Nc1cc(NC(=O)CCCN)cc(C(=O)NCC(=O)NC[C@H](NC(=O)[C@@H]2CCCN2S(=O)(=O)c2ccccc2)C(=O)O)c1,–,–,–,–,–,–,–,–
500,–,0.8,N=C(N)NCCCCCNC(=O)NC[C@H](NC(=O)[C@@H]1CCCN1S(=O)(=O)c1ccccc1)C(=O)O,–,–,–,–,–,–,–,–
9700,> 100000,4,N=C(N)NCCCCNC(=O)NC[C@H](NC(=O)[C@@H]1CCCN1S(=O)(=O)c1ccccc1)C(=O)O,–,–,–,–,–,–,–,–
–,1100,32,N=C(N)Nc1cccc(C(=O)NCC(=O)NC[C@H](NC(=O)[C@@H]2CCCN2S(=O)(=O)c2ccccc2)C(=O)O)c1,–,–,–,–,–,–,–,inhibition (Mus musculus [9]): Active; inhibition (Mus musculus [10]): Active
50,6500,158,N=C(N)Nc1cccc(C(=O)NNC(=O)NC[C@H](NC(=O)[C@@H]2CCCN2S(=O)(=O)c2ccccc2)C(=O)O)c1,–,–,–,–,–,–,–,–
110,16800,–,CCCCCCCC(=O)Nc1cc(NC(=N)N)cc(C(=O)NCC(=O)NC[C@H](NC(=O)[C@@H]2CCCN2S(=O)(=O)c2ccccc2)C(=O)O)c1,–,–,–,–,–,–,–,–
